Measurements from ChEMBL document CHEMBL4513216, “Probing the Open Global Health Chemical Diversity Library for Multistage-Active Starting Points for Next-Generation Antimalarials” (ACS Infect Dis, 2020).

Assay: Toxicity liver stage against HepG2, at 10uM
Assay type: cell-based
Design: test concentration 10 uM, cell line HepG2-A16-CD81EGFP
Details: human, HepG2-A16-CD81EGFP cells; read-out: INHIBITION
Method in brief: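 Uninfected HepG2-A16-CD81EGFP cells, 3 × 10^3 per well, 1536-well, plated on prespotted compound at 10 μM final, parasite-free screening media added to match infected plates; puromycin 10 μM positive, DMSO 0.5% negative; run in parallel with 48 h PbLuc assay at 37 °C, 5% CO2; viability by CellTiter-Glo luminescence, normalized to controls.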

| Structure (SMILES) | cytotoxicity at 10 µM [%] |
| --- | --- |
| Cc1ncnc2c1CCN(C(=O)Cc1ccccn1)CC2 | 8.12 |
| COc1ccc(CNC(Cc2ccsc2)c2ccc(C)cn2)c(OC)c1 (centres undefined) | 6.36 |
| O=C(CCN1CCc2[nH]nc(C(F)(F)F)c2C1)Nc1ccccc1 | -1.2 |
| CC(C)CNC(=O)CN(Cc1ccc(F)cc1)S(C)(=O)=O | 10.2 |
| Cn1cc(CNC2CCc3c(ccc(=O)n3Cc3ccncc3)C2)cn1 (centres undefined) | -102 |
| NC(=O)Cn1ccc(NC(=O)C2(c3cccc(F)c3)CCC2)n1 | -5.75 |
| CN(C(=O)C1CCC1)C1CCN(c2ccccc2Cl)C1=O (centres undefined) | -0.949 |
| CC(C)c1nn(C)c(N(C)C)c1CNCc1cscn1 | -5.54 |
| CCOC(C)C(=O)Nc1ccc(Sc2nncn2C)c(Cl)c1 (centres undefined) | -1.37 |
| Cc1cc(C)c(NC(=O)Nc2cnn(CC(O)CN(C)C)c2)c(C)c1 (centres undefined) | 12.5 |
| O=C(NCc1nncn1C1CC1)c1ccc(F)c(COCC2CC2)c1 | 10.2 |
| CCN1CCCC(c2cc(Nc3cnccn3)nc(C)n2)C1 (centres undefined) | -12.9 |
| Cc1nc(COC[C@@]23CCC[C@@H]2CN(Cc2cnn(C)c2)C3)cs1 | -101 |
| c1ccc(-n2cc(CN3CCCC3Cn3cccn3)nn2)cc1 (centres undefined) | 0.207 |
| Cc1nnc(N2CC[C@H]3C[C@H](C(=O)N4CCOCC4)O[C@H]3C2)s1 | -0.671 |
| Cc1noc2ncc(S(=O)(=O)Nc3cc(C(C)(C)C)n[nH]3)cc12 | 3.26 |
| CCN(C)C(=O)c1ccc2c(c1)C(c1nc[nH]n1)CN2S(C)(=O)=O (centres undefined) | -137 |
| CC(C)CC(C(=O)N1CCCSCC1)N1CCCCC1=O (centres undefined) | -11 |
| CNC(=O)C1(N2CCC[C@H]2C(=O)NC2CC2)CCCCC1 | -1.69 |
| COCC(O)CNC(=O)c1cnc(-c2ccccc2)nc1O (centres undefined) | -10.2 |
| Cc1ccc(OCc2occc2C(=O)O)cc1 | -3.76 |
| Cc1nn(C)c(C)c1OCC(=O)N1CCCCC1 | 2.23 |
| CCc1ccccc1OC1CN(C(=O)c2ccnc(OC)c2)C1 | 32.8 |

| Structure (SMILES) | cytotoxicity at 10 µM [%] |
| --- | --- |
| Cn1cc(CN2CC3(CCN(C(=O)c4ccoc4)C3)C2)cn1 | -8.45 |
| CC(O)CC(C)(C)CNC(=O)NCc1cccc(-n2cncn2)c1 (centres undefined) | -4.79 |
| Cc1nc(C2CCCN2CC(=O)Nc2cc(C(C)(C)C)nn2C)no1 (centres undefined) | -10.9 |
| CNc1ccnc(N2C[C@@H](C)[C@](O)(C3CCC3)C2)n1 | -10.1 |
| CC(=O)N1CCC(NC(=O)CN2CCCc3c(C)ccc(F)c32)CC1 | -5.82 |
| COc1ccccc1OC1CN(Cc2ccc(C(=O)O)cc2)C1 | -8.98 |
| Clc1ccccc1CN1CCc2nc(C3CCCCN3)ncc2C1 (centres undefined) | -3.12 |
| COc1cc2nc3n(c(=O)c2cc1OC)CCN(C)CC3 | 2.39 |
| Cc1cc(OCC(=O)N2CCCC(c3nccs3)C2)no1 (centres undefined) | 0.953 |
| Cn1ncc(NC(=O)Cn2ccc(-c3ccc(F)cc3)n2)n1 | 1.05 |
| Cc1ccc(CN2CCC(Cc3nnc(CO)n3C)CC2)cc1C | 5.19 |
| O=C(NCCC1COc2ccccc2O1)c1ccc(-c2cc[nH]n2)nc1 (centres undefined) | -6.84 |
| Cc1cc(NC(=O)NCC2COc3ccccc3C2)no1 (centres undefined) | -9.47 |
| O=C(c1ccc(-n2cnnn2)cc1)N1CCCC(n2ccnc2)C1 (centres undefined) | -24.7 |
| Cc1ccccc1Oc1ncccc1CNC(=O)Cn1cccnc1=O | -16.8 |
| O=C(NCc1cc(-c2ccccc2)no1)NC1CCCCNC1=O (centres undefined) | -145 |
| N#Cc1ccc(CNCCc2cc(F)cc3c2OCOC3)cc1 | 6.58 |
| CSCC(CCO)NC(=O)Nc1cccc(Br)c1 (centres undefined) | -7.69 |
| O=C(NCCNc1ncccn1)C1CC(=O)N(Cc2ccco2)C1 (centres undefined) | -8.78 |
| CC(O)c1cn(Cc2ccccc2)nn1 (centres undefined) | 7.62 |
| CC(C)NC(=O)Nc1ccccc1CN1CCOCC1 | 4.89 |
| CN(C)S(=O)(=O)N1CCC(c2c(C(N)=O)sc3ccccc23)C1 (centres undefined) | 4.83 |
| COCC(=O)N1CCC2(CC(=O)N(c3cccc(F)c3)C2)C1 (centres undefined) | -156 |

| Structure (SMILES) | cytotoxicity at 10 µM [%] |
| --- | --- |
| CCS(=O)(=O)Nc1ccn(Cc2cccc(F)c2)n1 | 6.22 |
| COCC(=O)N1CCN(Cn2nc(C)c(Br)c2C)CC1 | 0.633 |
| Cc1noc(C2(NC(=O)c3cccnc3O)CCCCC2)n1 | -9.83 |
| COc1ccc(NC(=O)C2OC(c3cccs3)=NN2C(C)=O)cc1 (centres undefined) | -1.6 |
| CCn1c(-c2ccccc2)nn(CC(=O)NCCc2c[nH]cn2)c1=O | -2.99 |
| COC(=O)CCN(C)Cc1cc(Br)cs1 | 0.311 |
| CC(C)N1CCO[C@H]2CN(C(=O)c3ccncc3F)C[C@H]21 | -146 |
| CCC(=O)NCC(=O)Nc1ncc(I)cc1C | 5.4 |
| Cc1ccc(Cl)cc1S(=O)(=O)NCc1cnc(N(C)C)n1C | 5.17 |
| CCC(CNC(=O)c1nc(=O)[nH][nH]1)Oc1ccccc1C(F)(F)F (centres undefined) | 1.45 |
| c1ccc(CN2CCCC3(CCN(CC4CCCO4)CC3)C2)nc1 (centres undefined) | -115 |
| COc1cc(N2CCC[C@]3(C(=O)O)CN(C(C)C)C[C@@H]3C2)ncn1 | 4.14 |
| CC1(C)Cc2nc(C(C)(C)C)ncc2C(NC(=O)C2(N)CC2)C1 (centres undefined) | -2.49 |
| CC1c2ncc(CNC(=O)C3CC3)n2CCN1CC1CCC1 (centres undefined) | -3.15 |
| COCCN(Cc1cnn(C)c1)CC1CCOC1 (centres undefined) | -8.52 |
| CN(Cc1nc2ccccc2[nH]1)C(=O)C(C)(C)n1cc(Cl)cn1 | 6.16 |
| O=C(Nc1nc2c(s1)CNCC2)C1CC1 | -0.0154 |
| Cn1cc(N2CC3(CCN(Cc4ccsc4)CC3)OCC2=O)cn1 | -82.8 |
| CN1CCC(CN2CCC3(CCCN(Cc4ccoc4)C3)C2=O)CC1 (centres undefined) | -12.9 |
| CCN(CC)c1ncc2c(O)nc(C3CCNCC3)cc2n1 | 14.7 |
| COc1ccnc(N2CCN(C(=O)c3cnn(C)c3C3CC3)CC2)n1 | -2.88 |
| CCC(CCO)NS(=O)(=O)c1ccc(Br)cn1 (centres undefined) | 6.62 |
| O=C(Nc1ccccc1)N1C2CCC(O)(CC2)C1CN1CCOCC1 (centres undefined) | 10 |

| Structure (SMILES) | cytotoxicity at 10 µM [%] |
| --- | --- |
| CN(C)CCN1CCc2c(nnn2C)C1COCc1ccccc1 (centres undefined) | -90.3 |
| CNC(=O)CSC(C)c1ccc(Br)cc1 (centres undefined) | -5.71 |
| CSc1nsc(NC(=O)c2cc(C3CC3)nn2C)n1 | 6.86 |
| O=C(NCCn1cccn1)c1ccn(-c2cccc(F)c2)n1 | -4.58 |
| COc1ccc(CN2CCCC2c2cccc(F)c2)c(OC)c1OC (centres undefined) | 3.48 |
| COCCO[C@H]1CCN(Cc2cccnc2)[C@H]1Cc1cccnc1 | 0.0623 |
| Cc1noc(C)c1CN(C)C(=O)NCCOc1ccc(F)cc1F | -0.0414 |
| O=C(Cc1c[nH]c2ccccc12)N1CCC(Nc2ccccc2)CC1 | -12.9 |
| OCC(O)CSCc1cc(Cl)ccc1Cl (centres undefined) | -147 |
| COCCOCCC(=O)Nc1c(-c2ccc(F)cc2)ncn1C | -3.31 |
| O=C(O)C(c1ccc(Cl)c(F)c1)N1CCN(Cc2ccccn2)CC1 (centres undefined) | 8.09 |
| CCc1nnc(CN2CCN(CC(O)c3ccccc3)CC2)o1 (centres undefined) | -12.3 |
| CC(C)(C)c1ncc(CNc2ccccc2Cn2cncn2)s1 | 48.7 |
| Cc1cc(-c2nn(C)c(Cl)c2CN2CCC3(CC2)[C@H](O)C[C@@H]3O)no1 | -5.66 |
| OCCNC1CCc2cc3c(cc21)OCCO3 (centres undefined) | -5.82 |
| CCNc1cc2c(nn1)CCN(C(=O)c1cc3cc(C)ccc3o1)C2 | -18.7 |
| CS(=O)(=O)NCc1cnc2n1CCN(Cc1ccco1)CC2 | -4.31 |
| CCOCC(=O)N1Cc2[nH]nc(COCC3CC3)c2C1 | 9.29 |
| Cc1nn(C)c(N(C)C)c1CNC1CCc2c(F)cccc21 (centres undefined) | -5.87 |
| CC(C)N(Cc1cccnc1)C(=O)CSc1ccc(C#N)cc1 | 3.18 |
| CC(=O)N1C[C@@H](F)[C@@H](OCc2nc3ccccc3o2)C1 | -1.34 |
| O=C(Cc1ccc2c(c1)CCCC2)NCCc1ccccn1 | 1.9 |
| CC(C)C(=O)N1C[C@H]2CCCN[C@H]2C1 | 1.55 |

| Structure (SMILES) | cytotoxicity at 10 µM [%] |
| --- | --- |
| CC(CO)N(C)C(=O)c1cn(-c2ccc(Br)cc2)cn1 (centres undefined) | -2.87 |
| CN(Cc1nc2ccccc2s1)C1CCCN(c2cccnn2)C1 (centres undefined) | 5.15 |
| O=C(NCc1cc[nH]n1)NCC(O)c1ccc(F)cc1 (centres undefined) | -12 |
| CC(=O)c1ccc(NC(=O)N[C@H](C(=O)O)C(C)C)cc1 | -14.8 |
| COc1cccc2c1OCC(Cc1cc(C(=O)N3CCCC3)ccn1)C2 (centres undefined) | 5.15 |
| COC(=O)CCNC(=O)c1coc(COc2ccc(F)cc2)n1 | -4.1 |
| CC(NC(=O)c1cccs1)C(=O)NCc1cccnc1N1CCCCC1 (centres undefined) | -8.57 |
| CC(C)C[C@H](N)COc1cccc(F)c1Oc1ccccc1 | -5.08 |
| Cc1nn(C)c(Cl)c1CN1CCN(c2nccs2)C(C)C1 (centres undefined) | -27.1 |
| O=C(NCCc1cc2nc(-c3ccncc3)ccn2n1)C1CCOCC1 | 4.59 |
| O=C(c1ccoc1)N1CC[C@H]2C[C@@H](c3ccncn3)O[C@@H]2C1 | -76.1 |
| COCC(=O)N1CCCN(Cc2cc(C(C)C)no2)CC1 | 5.97 |
| CCc1cnc(CN(C)C(=O)Nc2cnc3c(c2)c(C)nn3C)s1 | 2.37 |
| CC(C)N1CCC2(CC1)C[C@@H](O)[C@H](c1ccccc1)NC2=O | -16.7 |
| COCCC(C)NC(=O)N1CCSC(C)(C)C1 (centres undefined) | -3.94 |
| CC(C)Nc1ccnc(-c2ccnc3c2ccn3C)n1 | -5.2 |
| NC(=O)NC(=O)C(c1ccccc1)N1CCN(Cc2ccsc2)CC1 (centres undefined) | 1.94 |
| Cc1cc(F)ccc1NS(=O)(=O)c1cc2c(c(C(=O)O)c1)OCCO2 | -6.56 |
| Cc1cc(C(=O)NCCN2CCN(S(C)(=O)=O)CC2)no1 | -6.29 |
| NCCCn1nc(C(F)(F)F)c2c1CCC2 | -8.3 |
| COCCCN(C)C1CCCN(Cc2noc(C)n2)C1 (centres undefined) | -8.06 |
| Clc1cc(Cl)cc(CN2CCC(NCc3ncc[nH]3)CC2)c1 | 18.4 |
